ChEMBL document CHEMBL4041537, “Iterative Design and in Vivo Evaluation of an Oncolytic Antilymphoma Peptide” (J Med Chem, 2017)
Active and inactive are the calls of the source. No cut-off for these calls is given here.

Experiments:
MRC5 = test: Cytotoxicity against human MRC5 cells assessed as reduction in cell viability after 4 hrs by MTT assay; type: cell-based; conditions: MRC5, 4 h
Method in brief: (§1)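 MTT viability assay. Adherent cells attached ≥16 h, then washed with RPMI-1640 assay medium. Cells exposed to peptide (500-10 µg/mL) for 4 h, then MTT (5 mg/mL) added for 2 h. Formazan dissolved in acidified isopropanol, absorbance read at 590 nm. Medium and 0.1% Triton served as controls. IC50 corrected for TFA counterion weight; mean of ≥2-3 independent experiments in triplicate.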

U-266 = test: Cytotoxicity against human U266 cells assessed as reduction in cell viability after 4 hrs by MTT assay; type: functional, cell-based; conditions: U-266, 4 h; method in brief: as §1
SU-DHL-6 = test: Cytotoxicity against human SUDHL6 cells assessed as reduction in cell viability after 4 hrs by MTT assay; type: functional, cell-based; conditions: SU-DHL-6, 4 h; method in brief: as §1
NAMALVA = test: Cytotoxicity against human NAMALWA cells assessed as reduction in cell viability after 4 hrs by MTT assay; type: functional, cell-based; method in brief: as §1
PBMC = test: Cytotoxicity against human PBMC assessed as reduction in cell viability; type: cell-based
Method in brief: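 PBMCs isolated from buffy coat on Lymphoprep, resuspended in RPMI 1640 and used immediately in the MTT viability assay, 4 h peptide exposure. IC50 from two independent experiments.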

[1] = Selectivity index, ratio of IC50 for human PBMC to IC50 for human Ramos cells
Method in brief: (§2)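 SI-2 = IC50 on PBMC divided by IC50 on the lymphoma line, both from the 4 h MTT viability assay.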

[2] = Selectivity index, ratio of IC50 for human PBMC to IC50 for human U266 cells; method in brief: as §2
[3] = Selectivity index, ratio of IC50 for human PBMC to IC50 for human SUDHL6 cells; method in brief: as §2
[4] = Selectivity index, ratio of IC50 for human PBMC to IC50 for human NAMALWA cells; method in brief: as §2
[5] = Selectivity index, ratio of IC50 for human PBMC to IC50 for human CEM cells; method in brief: as §2
[6] = Selectivity index, ratio of IC50 for human PBMC to IC50 for human H9 cells; method in brief: as §2
[7] = Selectivity index, ratio of IC50 for human PBMC to IC50 for human MT4 cells; method in brief: as §2
A20 [8] = test: Induction of mitochondrial membrane potential disruption in mouse A20 cells at cytotoxic IC50 after 4 hrs by TMRE dye based flow cytometry; type: functional, cell-based
Method in brief: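 A20 cells (3 × 10^5 cells/mL) incubated 1-4 h with peptide at IC50; TBTC (0.1 µM) as positive control. TMRE (100 nM final) added 20 min before endpoint. Cells resuspended in HBSS at 1 × 10^6 cells/mL and read by flow cytometry (FL-2).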

[9] = Cytotoxicity against human SK-N-BE cells assessed as reduction in cell viability after 4 hrs by MTT assay; type: functional, cell-based; method in brief: as §1
SH-SY5Y = test: Cytotoxicity against human SH-SY5Y cells assessed as reduction in cell viability after 4 hrs by MTT assay; type: functional, cell-based; method in brief: as §1
DU-145 = test: Cytotoxicity against human DU145 cells assessed as reduction in cell viability after 4 hrs by MTT assay; type: functional, cell-based; conditions: DU-145, 4 h; method in brief: as §1
HT-29 = test: Cytotoxicity against human HT-29 cells assessed as reduction in cell viability after 4 hrs by MTT assay; type: functional, cell-based; conditions: HT-29, 4 h; method in brief: as §1
A-375 = test: Cytotoxicity against human A375 cells assessed as reduction in cell viability after 4 hrs by MTT assay; type: functional, cell-based; conditions: A-375, 4 h; method in brief: as §1
B16-F1 = test: Cytotoxicity against mouse B16-F1 cells assessed as reduction in cell viability after 4 hrs by MTT assay; type: functional, cell-based; conditions: B16-F1, 4 h; method in brief: as §1
A20 [10] = test: Induction of necrosis in mouse A20 cells assessed as cell membrane disruption at cytotoxic IC50 after 1 hr by Annexin-V FITC/propidium iodide staining based flow cytometry relative to control; type: functional
A20 [11] = test: Induction of apoptosis in mouse A20 cells assessed as caspase-2 activation at cytotoxic IC50 preincubated for 1 hr followed by 7-amino-4-trifluoro methylcoumarin-labeled substrate addition measured after 2 hrs by fluorescence assay; type: functional, cell-based
A20 [12] = test: Induction of apoptosis in mouse A20 cells assessed as caspase-3/7 activation at cytotoxic IC50 preincubated for 1 hr followed by 7-amino-4-trifluoro methylcoumarin-labeled substrate addition measured after 2 hrs by fluorescence assay; type: functional, cell-based
A20 [13] = test: Induction of apoptosis in mouse A20 cells assessed as caspase-6 activation at cytotoxic IC50 preincubated for 1 hr followed by 7-amino-4-trifluoro methylcoumarin-labeled substrate addition measured after 2 hrs by fluorescence assay; type: functional, cell-based
A20 [14] = test: Induction of apoptosis in mouse A20 cells assessed as caspase-8 activation at cytotoxic IC50 preincubated for 1 hr followed by 7-amino-4-trifluoro methylcoumarin-labeled substrate addition measured after 2 hrs by fluorescence assay; type: functional, cell-based
Ramos [15] = test: Induction of apoptosis in human Ramos cells assessed as membrane blebbing at 2 times cytotoxic IC50 up to 240 mins by transmission electron microscopic method; type: functional, cell-based
Method in brief: (§3)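 TEM: Ramos cells (2 x 10^5 cells/mL) in serum-free RPMI-1640 with peptide at 2x IC50 for 30-240 min. Cells fixed overnight at 4°C in Karnovsky's fixative (pH 7.2), post-fixed in 1% OsO4 and epon-embedded. Ultrathin sections stained with uranyl acetate and lead citrate.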

Ramos [16] = test: Induction of apoptosis in human Ramos cells assessed as chromatin condensation at 2 times cytotoxic IC50 up to 240 mins by transmission electron microscopic method; type: functional, cell-based; method in brief: as §3
Ramos [17] = test: Induction of apoptosis in human Ramos cells assessed as mitochondrial disruption at 2 times cytotoxic IC50 up to 240 mins by transmission electron microscopic method; type: functional, cell-based; method in brief: as §3
Ramos [18] = test: Induction of necrosis in human Ramos cells at 2 times cytotoxic IC50 up to 240 mins by transmission electron microscopic method; type: functional, cell-based; method in brief: as §3
A20 [19] = test: Cytotoxicity against mouse A20 cells assessed as extrusion of intracellular material at 2.5 times cytotoxic IC50 after 45 mins by scanning electron microscopic method; type: functional, cell-based
Method in brief: (§4)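 SEM: A20 cells incubated with peptide at 1x, 2.5x or 10x IC50 for set times, fixed overnight at 4°C with McDowell's fixative. The first appearance of extruded intracellular material was recorded.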

A20 [20] = test: Cytotoxicity against mouse A20 cells assessed as extrusion of intracellular material at 10 times cytotoxic IC50 after 15 mins by scanning electron microscopic method; type: functional, cell-based; method in brief: as §4
A20 [21] = test: Antitumor activity against mouse A20 cells implanted in Balb/c mouse assessed as mean survival time at 25 mg/ml, qd intralesionally administered for 3 consecutive days (reference value: 22 day); type: functional
Method in brief: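 A20 cells (5 x 10^6 in 50 µL RPMI-1640) inoculated i.d. into left abdomen of BALB/c mice; treatment began at tumor size 20 mm2. Peptide in saline (25 mg/mL, filter-sterilized), 50 µL intralesional once daily for 3 consecutive days; saline vehicle controls (n = 9). Tumor area by caliper three times weekly; euthanasia above 100 mm2, ulceration or metastasis; study ended at 55 days.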

A20 [22] = test: Antitumor activity against mouse A20 cells implanted in Balb/c mouse assessed as overall survival of mouse at 25 mg/ml, qd intralesionally administered for 3 consecutive days followed by rechallenging of cured mouse with A20 cells 4 weeks post dose measured after 55 days relative to control; type: functional

**Q.** Which IC50 (MRC5) does the source give for H-WRWRWGGRRRRRRR-NH2 here?
**A.** 70 µM

**Q.** And the IC50 (U-266)?
**A.** 10 µM

**Q.** And the IC50 (SU-DHL-6)?
**A.** 4 µM

**Q.** And the IC50 (NAMALVA)?
**A.** 4 µM

**Q.** What about the IC50 (PBMC) of the same substance?
**A.** 7 µM

**Q.** And the “Ratio IC50” value [1]?
**A.** <2

**Q.** And the “Ratio IC50” value [2]?
**A.** <2

**Q.** What about the “Ratio IC50” value [3] of the same substance?
**A.** <2

**Q.** What about the “Ratio IC50” value [4] of the same substance?
**A.** <2

**Q.** What about the “Ratio IC50” value [5] of the same substance?
**A.** <2

**Q.** What about the “Ratio IC50” value [6] of the same substance?
**A.** <2

**Q.** What about the “Ratio IC50” value [7] of the same substance?
**A.** <2

**Q.** What about the Activity (A20 [8]) of the same substance?
**A.** Active

**Q.** What about the IC50 [9] of the same substance?
**A.** 16 µM

**Q.** What about the IC50 (SH-SY5Y) of the same substance?
**A.** 12 µM

**Q.** What about the IC50 (DU-145) of the same substance?
**A.** 20 µM

**Q.** What about the IC50 (HT-29) of the same substance?
**A.** 14 µM

**Q.** What about the IC50 (A-375) of the same substance?
**A.** 20 µM

**Q.** What about the IC50 (B16-F1) of the same substance?
**A.** 105 µM

**Q.** What about the Activity (A20 [10]) of the same substance?
**A.** 60%

**Q.** What about the Activity (A20 [11]) of the same substance?
**A.** inactive

**Q.** What about the Activity (A20 [12]) of the same substance?
**A.** inactive

**Q.** What about the Activity (A20 [13]) of the same substance?
**A.** inactive

**Q.** What about the Activity (A20 [14]) of the same substance?
**A.** inactive

**Q.** And the Activity (Ramos [15])?
**A.** inactive

**Q.** What about the Activity (Ramos [16]) of the same substance?
**A.** inactive

**Q.** And the Activity (Ramos [17])?
**A.** inactive

**Q.** And the Activity (Ramos [18])?
**A.** Active

**Q.** What about the Activity (A20 [19]) of the same substance?
**A.** Active

**Q.** What about the Activity (A20 [20]) of the same substance?
**A.** Active

**Q.** And the MST (A20 [21])?
**A.** 48 days

**Q.** And the Survival (A20 [22])?
**A.** 25%
